Results reported in ChEMBL document CHEMBL3784923, “Azathioprine pharmacokinetics after intravenous, oral, delayed release oral and rectal foam administration” (Gut, 1996).

How the values were obtained:
[1] = Cmax in uraemic patient (8 patients) at 100 mg, po; details: human, in vivo
[2] = Oral bioavailability in uraemic patient (8 patients) at 100 mg; details: human, in vivo
[3] = Stability in plasma (unknown origin) using compound stored in frozen condition; assay type: ADME, cell-free; details: unidentified
[4] = Volume of distribution at steady state in uraemic patient (15 patients) at 100 mg, iv; details: human, in vivo
[5] = Tmax in uraemic patient (8 patients) at 100 mg, po; details: human, in vivo
[6] = Stability in whole blood (unknown origin) using compound stored in ice water slurry; assay type: ADME, tissue-based; details: unidentified
[7] = Clearance in uraemic patient (15 patients) at 100 mg, iv; details: human, in vivo
Homo sapiens = species on record: Homo sapiens; assay: Toxicity in inflammatory bowel disease patient assessed as induction of leucopenia; assay type: organism-based; details: in vivo
[8] = Drug excretion in feces of human treated with Eudragit coated tablets; assay type: ADME, tissue-based; details: faeces, po, read-out: Drug excretion
[9] = Stability in plasma (unknown origin) at room temperature; assay type: ADME, cell-free; details: unidentified
Outline: (§1)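 6MP in plasma was held at room temperature, both unextracted and after extraction, and measured by HPLC.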

[10] = Stability of the compound in extracted form in plasma (unknown origin) at room temperature; assay type: ADME, cell-free; details: unidentified; outline: as §1

Compound | Cmax [1] | bioavailability [2] | Stability [3] | Vd [4] | Tmax [5] | Stability [6] | clearance [7] | Activity (Homo sapiens) | dose excreted [8] | Stability [9] | Stability [10]
Cn1cnc([N+](=O)[O-])c1Sc1ncnc2nc[nH]c12 [AZATHIOPRINE] | 22 ng/mL | 41% | <= 1 yr | 9.3 L/kg | 1.5 h | <= 5 hr | 103 mL/min/kg | 2% | – | – | –
Nc1ccc(O)c(C(=O)O)c1 [MESALAMINE] | – | – | – | – | – | – | – | – | 25% | – | –
Sc1ncnc2nc[nH]c12 [MERCAPTOPURINE ANHYDROUS] | – | – | <= 1 yr | – | – | <= 5 hr | – | 2% | – | 4 h | <= 30 hr
